This note sets out measurements from ChEMBL document CHEMBL4699394, “Insights into structural and physicochemical properties required for beta-hematin inhibition of privileged triarylimidazoles” (RSC Med Chem, 2020).

Molecules are shown by their SMILES.

In the first data set the test system is HeLa. Put plainly: Cytotoxicity against human HeLa cells assessed as reduction in cell viability at 20 uM incubated for 48 hrs by FACS analysis. Format: cell-based.
Details: not given; call rule not given here
A general note: Flow cytometry measures light scatter and fluorescence of single cells or particles in a stream.
`c1ccc(-c2nc(C3CCCCC3)[nH]c2-c2ccccc2)cc1`: the Activity entry is “Non-Toxic”.

Take `Fc1cccc(-c2nc(-c3ccccc3)c(-c3ccccc3)[nH]2)c1`: the Activity entry is “Non-Toxic”.

Turning to `Fc1ccc(-c2nc(-c3ccc(Cl)cc3)c(-c3ccccc3)[nH]2)cc1`, the Activity result was “Non-Toxic”.

For the compound `Fc1ccccc1-c1nc(-c2ccccc2)c(-c2ccccc2)[nH]1`, the Activity entry is “Non-Toxic”.

`Brc1ccc(-c2nc(-c3ccccc3)[nH]c2-c2ccccc2)cc1`: the Activity result is recorded as “Non-Toxic”.

Consider `c1ccc(-c2nc(-c3c[nH]c4ccccc34)[nH]c2-c2ccccc2)cc1`, for which the Activity result was “Non-Toxic”.

For the compound `Cc1ccc(-c2nc(-c3ccccc3)c(-c3ccccc3)[nH]2)cc1`, the Activity entry is “Non-Toxic”.

For `O=[N+]([O-])c1ccccc1-c1nc(-c2ccccc2)c(-c2ccccc2)[nH]1`, the Activity entry is given as “Non-Toxic”.

For `COc1ccccc1-c1nc(-c2ccccc2)c(-c2ccccc2)[nH]1`, the Activity entry was “Non-Toxic”.

`O=[N+]([O-])c1cccc(-c2nc(-c3ccccc3)c(-c3ccccc3)[nH]2)c1`: the Activity entry is recorded as “Non-Toxic”.

As for `Brc1ccc(-c2nc(-c3ccccc3)[nH]c2-c2ccc(Br)cc2)cc1`, the Activity result is reported as “Non-Toxic”.

Turning to `Fc1ccccc1-c1nc(-c2ccc(Cl)cc2)c(-c2ccccc2)[nH]1`, the Activity entry was “Non-Toxic”.

As for `COc1ccc(-c2nc(-c3ccc(Cl)cc3)c(-c3ccccc3)[nH]2)cc1`, the Activity result is recorded as “Non-Toxic”.

Turning to `O=[N+]([O-])c1cccc(-c2nc(-c3ccc(Cl)cc3)c(-c3ccccc3)[nH]2)c1`, the Activity entry was “Non-Toxic”.

In the case of `Clc1cccc(-c2nc(-c3ccccc3)c(-c3ccccc3)[nH]2)c1`, the Activity result is on record as “Non-Toxic”.

For `c1ccc(-c2nc(-c3ccco3)[nH]c2-c2ccccc2)cc1`, the Activity entry is given as “Non-Toxic”.

In the case of `Clc1ccc(-c2nc(-c3ccccc3)c(-c3ccccc3)[nH]2)cc1`, the Activity entry is “Non-Toxic”.

Turning to `Brc1ccc(-c2nc(-c3ccccc3)c(-c3ccccc3)[nH]2)cc1`, the Activity result is “Non-Toxic”.

As to `Clc1ccc(-c2nc(-c3ccc(Br)cc3)[nH]c2-c2ccccc2)cc1`, the Activity result is “Non-Toxic”.

Consider `Cc1ccccc1-c1nc(-c2ccccc2)c(-c2ccccc2)[nH]1`, for which the Activity entry is “Non-Toxic”.

Regarding `COc1ccc(-c2nc(-c3ccccc3)c(-c3ccccc3)[nH]2)cc1`, the Activity entry was “Non-Toxic”.

Turning to `Clc1ccc(-c2nc(-c3ccc(Cl)cc3)c(-c3ccccc3)[nH]2)cc1`, the Activity entry was “Non-Toxic”.

Take `COc1ccc(-c2nc(-c3ccc(Br)cc3)c(-c3ccccc3)[nH]2)cc1`: the Activity result was “Non-Toxic”.

For the compound `c1ccc(-c2nc(-c3ccc4ccccc4c3)[nH]c2-c2ccccc2)cc1`, the Activity result is listed as “Non-Toxic”.

Regarding `Brc1ccc(-c2nc(-c3ccc(Br)cc3)c(-c3ccccc3)[nH]2)cc1`, the Activity entry is on record as “Non-Toxic”.

As for `Clc1ccc(-c2nc(-c3ccccc3)[nH]c2-c2ccccc2)cc1`, the Activity result is given as “Non-Toxic”.

Take `CCC(CC)c1nc(-c2ccccc2)c(-c2ccccc2)[nH]1`: the Activity entry is “Non-Toxic”.

The next data set concerns Hemozoin. Put plainly: Inhibition of beta-hematin formation assessed as reduction in hemozoin formation incubated for 20 hrs by NP40 detergent-mediated assay.
Details: not given
In outline: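 In vitro β-hematin formation assay buffered at acidic pH 4.8 to mimic the parasite digestive vacuole. IC50 is the mean of experiments run in technical triplicate.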
On to `Fc1cccc(-c2nc(-c3ccccc3)c(-c3ccccc3)[nH]2)c1`, for which the IC50 result is “Not Active”.

Take `O=[N+]([O-])c1ccccc1-c1nc(-c2ccccc2)c(-c2ccccc2)[nH]1`: the IC50 entry is “Not Active”.

In the case of `COc1ccccc1-c1nc(-c2ccccc2)c(-c2ccccc2)[nH]1`, the IC50 entry is recorded as “Not Active”.

Consider `O=[N+]([O-])c1cccc(-c2nc(-c3ccccc3)c(-c3ccccc3)[nH]2)c1`, for which the IC50 result was “Not Active”.

With `Brc1ccc(-c2nc(-c3ccccc3)[nH]c2-c2ccc(Br)cc2)cc1`, the 50% inhibitory concentration (IC50) result is reported as “Not Active”.

Turning to `Clc1cccc(-c2nc(-c3ccccc3)c(-c3ccccc3)[nH]2)c1`, the IC50 entry is given as “Not Active”.

With `Clc1ccc(-c2nc(-c3ccccc3)c(-c3ccccc3)[nH]2)cc1`, the IC50 result is “Not Active”.

Take `c1ccc(-c2nc(-c3ccc4ccccc4c3)[nH]c2-c2ccccc2)cc1`: the IC50 result is on record as “Not Active”.

With `CCC(CC)c1nc(-c2ccccc2)c(-c2ccccc2)[nH]1`, the concentration for half-maximal inhibition (IC50) result is on record as “Not Active”.

The data set is the same for the next values; noted with them: read-out: IC50.
In the case of `c1ccc(-c2nc(C3CCCCC3)[nH]c2-c2ccccc2)cc1`, the IC50 is over 500 µM.

Regarding `Fc1ccc(-c2nc(-c3ccc(Cl)cc3)c(-c3ccccc3)[nH]2)cc1`, the IC50 is 28 µM.

For `Fc1ccccc1-c1nc(-c2ccccc2)c(-c2ccccc2)[nH]1`, the IC50 is over 500 µM.

Turning to `Brc1ccc(-c2nc(-c3ccccc3)[nH]c2-c2ccccc2)cc1`, the IC50 is 294 µM.

`CCN(CC)CCCC(C)Nc1ccnc2cc(Cl)ccc12` (configuration not stated) [CHLOROQUINE]: the IC50 is 16.9 µM.

For `c1ccc(-c2nc(-c3c[nH]c4ccccc34)[nH]c2-c2ccccc2)cc1`, the IC50 is 72.8 µM.

For the compound `Cc1ccc(-c2nc(-c3ccccc3)c(-c3ccccc3)[nH]2)cc1`, the IC50 turned out to be 156 µM.

On to `Fc1ccccc1-c1nc(-c2ccc(Cl)cc2)c(-c2ccccc2)[nH]1`, for which the IC50 was over 500 µM.

Take `COc1ccc(-c2nc(-c3ccc(Cl)cc3)c(-c3ccccc3)[nH]2)cc1`: the IC50 is 20.5 µM.

For `O=[N+]([O-])c1cccc(-c2nc(-c3ccc(Cl)cc3)c(-c3ccccc3)[nH]2)c1`, the IC50 was over 500 µM.

For `c1ccc(-c2nc(-c3ccco3)[nH]c2-c2ccccc2)cc1`, the IC50 was 401 µM.

For `Brc1ccc(-c2nc(-c3ccccc3)c(-c3ccccc3)[nH]2)cc1`, the 50% inhibitory concentration (IC50) amounted to 489 µM.

In the case of `Clc1ccc(-c2nc(-c3ccc(Br)cc3)[nH]c2-c2ccccc2)cc1`, the IC50 came out at 28.8 µM.

For the compound `Cc1ccccc1-c1nc(-c2ccccc2)c(-c2ccccc2)[nH]1`, the IC50 was over 500 µM.

For `COc1ccc(-c2nc(-c3ccccc3)c(-c3ccccc3)[nH]2)cc1`, the IC50 is 48.1 µM.

As for `Clc1ccc(-c2nc(-c3ccc(Cl)cc3)c(-c3ccccc3)[nH]2)cc1`, the IC50 came to 39 µM.

Take `COc1ccc(-c2nc(-c3ccc(Br)cc3)c(-c3ccccc3)[nH]2)cc1`: the IC50 was 20.3 µM.

In the case of `Brc1ccc(-c2nc(-c3ccc(Br)cc3)c(-c3ccccc3)[nH]2)cc1`, the IC50 stood at 54.2 µM.

Turning to `Clc1ccc(-c2nc(-c3ccccc3)[nH]c2-c2ccccc2)cc1`, the IC50 was over 500 µM.

In the next data set the test system is Plasmodium falciparum. Put plainly: Antimalarial activity against Plasmodium falciparum 3D7 infected in human Erythrocyte assessed as reduction in plasmodial growth incubated for 48 hrs by FACS analysis. The data set is classed as functional, organism-based. The conditions noted are these: 3D7, Erythrocyte. In outline: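 Dose-response IC50 against P. falciparum 3D7. Only compounds that reduced parasite viability below 10% in a 20 μM, 48 h single-concentration screen were tested. IC50 is the mean of experiments run in technical triplicate.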
As to `Fc1ccc(-c2nc(-c3ccc(Cl)cc3)c(-c3ccccc3)[nH]2)cc1`, the IC50 stood at 6.5 µM.

Turning to `Brc1ccc(-c2nc(-c3ccccc3)[nH]c2-c2ccc(Br)cc2)cc1`, the IC50 came to 13 µM.

For `COc1ccc(-c2nc(-c3ccc(Cl)cc3)c(-c3ccccc3)[nH]2)cc1`, the IC50 came out at 11 µM.

Consider `Clc1ccc(-c2nc(-c3ccc(Br)cc3)[nH]c2-c2ccccc2)cc1`, for which the IC50 turned out to be 8 µM.

As to `COc1ccc(-c2nc(-c3ccc(Br)cc3)c(-c3ccccc3)[nH]2)cc1`, the IC50 was found to be 1.5 µM.

Consider `CCC(CC)c1nc(-c2ccccc2)c(-c2ccccc2)[nH]1`, for which the IC50 stood at 11 µM.

The next data set deals with Plasmodium falciparum. Put plainly: Antimalarial activity against Plasmodium falciparum 3D7 infected in human Erythrocyte assessed as plasmodial growth at 20 uM incubated for 48 hrs by FACS analysis relative to control. Format: functional.
Details: not given
With `Fc1ccc(-c2nc(-c3ccc(Cl)cc3)c(-c3ccccc3)[nH]2)cc1`, the Activity is under 10%.

Turning to `Brc1ccc(-c2nc(-c3ccccc3)[nH]c2-c2ccc(Br)cc2)cc1`, the Activity is given as under 10%.

In the case of `COc1ccc(-c2nc(-c3ccc(Cl)cc3)c(-c3ccccc3)[nH]2)cc1`, the Activity is reported as under 10%.

Take `Clc1ccc(-c2nc(-c3ccc(Br)cc3)[nH]c2-c2ccccc2)cc1`: the Activity is given as under 10%.

For the compound `COc1ccc(-c2nc(-c3ccc(Br)cc3)c(-c3ccccc3)[nH]2)cc1`, the Activity is under 10%.

As for `CCC(CC)c1nc(-c2ccccc2)c(-c2ccccc2)[nH]1`, the Activity was under 10%.

The term IC50 denotes the concentration needed to halve the response being measured.
